Experimental data: paper PMC6147567 (Molecules : A Journal of Synthetic Chemistry and Natural …, 2005)

Experiments:
[1] = molecular target: xanthine oxidase (Xox) from buttermilk (Bos taurus, UniProt P80457); assay: Inhibition of xanthine oxidase, hypoxanthine oxidation test; type: biochemical; details: for inhibition of Xox (in words): Xox from buttermilk
In short: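 Buttermilk enzyme assayed by hypoxanthine oxidation at 48–150 μM substrate in 50 mM phosphate, pH 7.0, 25 °C. Product formation was followed at 300 nm in a thermostatted spectrophotometer. Inhibitor concentrations were set spectrophotometrically from absorption data and reached up to ~300 μM. IC50 was obtained at more than one hypoxanthine level, and 'no inhibition' means none detected up to 300 μM.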

[2] = molecular target: T1, rabbit muscle guanine deaminase (GDA) (Oryctolagus cuniculus, UniProt G1T386); assay: Guanine deaminase assay with 8-azaguanine as substrate; type: biochemical; details: concentrations up to 150 μM, 50 mM phosphate pH 6.1, 25 °C
T1 sequence (G1T386 1-454): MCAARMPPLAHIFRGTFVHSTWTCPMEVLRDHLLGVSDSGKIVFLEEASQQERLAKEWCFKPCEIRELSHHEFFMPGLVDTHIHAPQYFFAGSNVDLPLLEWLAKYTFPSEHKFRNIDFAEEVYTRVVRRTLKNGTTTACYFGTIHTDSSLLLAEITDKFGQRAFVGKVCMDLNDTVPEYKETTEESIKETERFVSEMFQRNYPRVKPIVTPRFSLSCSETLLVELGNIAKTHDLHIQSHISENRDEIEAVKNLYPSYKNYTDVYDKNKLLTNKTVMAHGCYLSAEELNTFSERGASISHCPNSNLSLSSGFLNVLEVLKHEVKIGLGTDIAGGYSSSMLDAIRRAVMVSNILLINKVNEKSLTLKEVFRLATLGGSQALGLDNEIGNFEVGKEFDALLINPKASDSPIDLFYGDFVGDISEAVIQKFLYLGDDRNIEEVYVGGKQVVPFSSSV
In short: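 Commercial guanine deaminase, assayed at pH 6.1 with ~50 μM 8-azaguanine as substrate. Reaction followed at 265 nm in a thermostatted UV spectrophotometer; default temperature for the work was 25 °C. Test compound concentrations were determined spectrophotometrically from absorption data and ranged up to ~300 μM.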

xanthine oxidase (Xox) = details: cited from earlier work

xanthine oxidase (Xox) from buttermilk, sequence (P80457 whole entry): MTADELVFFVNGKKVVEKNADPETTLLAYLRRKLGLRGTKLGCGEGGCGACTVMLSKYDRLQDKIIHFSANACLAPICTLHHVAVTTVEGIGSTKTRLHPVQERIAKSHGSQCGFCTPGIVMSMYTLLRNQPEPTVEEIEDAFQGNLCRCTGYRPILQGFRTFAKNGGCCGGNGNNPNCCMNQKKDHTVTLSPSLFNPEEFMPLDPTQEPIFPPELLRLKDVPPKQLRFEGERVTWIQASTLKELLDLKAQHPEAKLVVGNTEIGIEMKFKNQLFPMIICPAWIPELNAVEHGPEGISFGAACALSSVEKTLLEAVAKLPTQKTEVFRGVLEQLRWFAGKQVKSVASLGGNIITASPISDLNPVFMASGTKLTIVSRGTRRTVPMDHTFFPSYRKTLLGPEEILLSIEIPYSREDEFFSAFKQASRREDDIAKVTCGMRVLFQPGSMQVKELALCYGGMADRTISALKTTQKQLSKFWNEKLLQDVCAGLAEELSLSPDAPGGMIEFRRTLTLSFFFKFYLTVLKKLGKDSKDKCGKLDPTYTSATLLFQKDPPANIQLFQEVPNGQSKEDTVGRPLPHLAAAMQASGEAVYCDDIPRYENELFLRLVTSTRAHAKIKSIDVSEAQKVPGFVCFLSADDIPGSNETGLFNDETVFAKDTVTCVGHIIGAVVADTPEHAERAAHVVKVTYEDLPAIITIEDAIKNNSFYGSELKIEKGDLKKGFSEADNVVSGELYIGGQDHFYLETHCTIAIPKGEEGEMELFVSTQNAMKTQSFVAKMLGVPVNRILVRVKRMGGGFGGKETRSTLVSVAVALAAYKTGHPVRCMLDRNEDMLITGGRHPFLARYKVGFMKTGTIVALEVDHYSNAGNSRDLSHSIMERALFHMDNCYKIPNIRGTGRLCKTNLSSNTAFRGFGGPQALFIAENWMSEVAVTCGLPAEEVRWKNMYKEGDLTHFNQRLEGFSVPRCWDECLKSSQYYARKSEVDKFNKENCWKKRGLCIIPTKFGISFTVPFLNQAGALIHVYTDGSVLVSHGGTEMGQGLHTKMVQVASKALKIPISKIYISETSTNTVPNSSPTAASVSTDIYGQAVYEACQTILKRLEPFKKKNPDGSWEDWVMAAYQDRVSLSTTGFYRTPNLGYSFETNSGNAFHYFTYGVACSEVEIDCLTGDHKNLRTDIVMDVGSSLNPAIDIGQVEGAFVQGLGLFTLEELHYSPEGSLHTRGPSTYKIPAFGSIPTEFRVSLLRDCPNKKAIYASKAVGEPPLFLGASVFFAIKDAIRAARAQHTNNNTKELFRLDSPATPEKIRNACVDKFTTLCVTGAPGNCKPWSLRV

Row | IC50 [1] [µM] | inhibition of Xox (in words) [1] | Structure (SMILES) | further results
1 | ~300 | moderate inhibitory activity | CSc1nnc2[nH]nc(C)c2n1 [Compound 1, 3-Methyl-5-methylsulfanyl-1H-pyrazolo[4,3-e][1,2,4]triazine] | inhibition of Xox (in words) ([1]; listed as S-methyl derivative): detectable inhibition
2 | > 300 |  | Cc1n[nH]c2nnc(N)nc12 [Compound 4, 5-Amino-3-methyl-1H-pyrazolo[4,3-e][1,2,4]triazine] | activity as a substrate of GDA [2]: did not show any activity; activity as an inhibitor of GDA [2]: did not show any activity
3 |  | Only weak inhibition | Cc1n[nH]c2nncnc12 [Compound 7, 3-Methyl-1H-pyrazolo[4,3-e][1,2,4]triazine] | inhibition of Xox (in words) ([1]; listed as 3-methyl-7-azapyrazolo[4,3-d]pyrimidine): detectable inhibition
4 | > 300 |  | Cc1nn(C)c2nncnc12 [Compound 8, 1,3-dimethyl-1H-pyrazolo[4,3-e][1,2,4]triazine] | 
5 |  |  | Oc1ncnc2[nH]ncc12 [allopurinol] | inhibition of xanthine oxidase (in words) (xanthine oxidase (Xox)): strong inhibitors
